pIC50, pKi: −log10 of the molar value. Calls of active or inactive are those of the source.
Key:
[1] = Apparent permeability from apical to basolateral side in MDCK cells; format: ADME, cell-based, Canis lupus familiaris; conditions: dog
In short: (§1)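 MDCK monolayers; A-to-B Papp in 1 × 10⁻⁶ cm/s; efflux taken as ratio of A-to-B Papp over B-to-A Papp.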

[2] = Volume of distribution at steady state in rat at 2.3 umol/kg, iv; format: ADME, organism-based; conditions: in vivo, read-out: Vdss
In short: (§2)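 IV dosing in male fasted rats, doses in μmol/kg; mean Vss, half-life and clearance derived; number of rats per compound reported.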

MDCK = assay: Efflux ratio of apparent permeability from apical to basolateral side over basolateral to apical side in MDCK cells; format: ADME, cell-based, Canis lupus familiaris; conditions: dog; in short: as §1
Rattus norvegicus [3] = assay: […] clearance in rat at 2.3 umol/kg, iv; format: ADME, organism-based; conditions: in vivo; in short: as §2
[4] = biological target: Voltage-gated inwardly rectifying potassium channel KCNH2 (Homo sapiens, UniProt Q12809); assay: Inhibition of human ERG expressed in CHOK1 cells by electrophysiological analysis
Chain of Voltage-gated inwardly rectifying potassium channel KCNH2 (Q12809 whole entry): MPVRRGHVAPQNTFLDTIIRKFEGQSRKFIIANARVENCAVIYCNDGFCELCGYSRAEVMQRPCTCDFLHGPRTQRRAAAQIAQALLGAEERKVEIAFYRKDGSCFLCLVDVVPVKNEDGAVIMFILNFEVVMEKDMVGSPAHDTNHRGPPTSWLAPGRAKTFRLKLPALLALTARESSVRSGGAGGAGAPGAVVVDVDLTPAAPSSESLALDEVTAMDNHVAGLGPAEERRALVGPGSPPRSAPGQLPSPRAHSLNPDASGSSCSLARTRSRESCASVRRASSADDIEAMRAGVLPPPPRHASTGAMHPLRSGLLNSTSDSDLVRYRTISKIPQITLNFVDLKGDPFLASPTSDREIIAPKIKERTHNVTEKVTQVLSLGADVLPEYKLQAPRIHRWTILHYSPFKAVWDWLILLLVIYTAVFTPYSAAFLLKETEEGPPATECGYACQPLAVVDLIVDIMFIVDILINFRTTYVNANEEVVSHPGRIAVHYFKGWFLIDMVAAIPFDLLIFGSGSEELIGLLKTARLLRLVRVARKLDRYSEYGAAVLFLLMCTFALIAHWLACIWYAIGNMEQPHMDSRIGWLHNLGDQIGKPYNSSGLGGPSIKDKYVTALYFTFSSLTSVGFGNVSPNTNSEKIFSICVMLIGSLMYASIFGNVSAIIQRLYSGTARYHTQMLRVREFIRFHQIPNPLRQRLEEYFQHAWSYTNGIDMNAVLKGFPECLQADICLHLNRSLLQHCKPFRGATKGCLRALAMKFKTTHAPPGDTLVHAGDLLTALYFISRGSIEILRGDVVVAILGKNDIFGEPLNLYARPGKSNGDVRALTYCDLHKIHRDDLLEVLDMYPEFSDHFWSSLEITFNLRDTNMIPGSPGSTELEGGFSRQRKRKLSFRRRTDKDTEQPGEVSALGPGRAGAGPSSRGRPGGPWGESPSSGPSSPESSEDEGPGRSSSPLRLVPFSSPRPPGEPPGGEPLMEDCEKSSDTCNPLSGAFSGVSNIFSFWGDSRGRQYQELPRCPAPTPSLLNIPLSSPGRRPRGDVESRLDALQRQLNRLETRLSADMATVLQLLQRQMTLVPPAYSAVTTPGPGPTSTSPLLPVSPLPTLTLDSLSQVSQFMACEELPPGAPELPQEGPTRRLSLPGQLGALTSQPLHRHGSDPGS

[5] = Octanol-water partition coefficient, log D of the compound by shake flask HPLC analysis; format: physicochemical
In short: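 logD between octanol and water by shake-flask with HPLC analysis.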

[6] = Intrinsic clearance in human liver microsomes; format: ADME; conditions: read-out: CLH
In short: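 Human liver microsomal clearance, expressed as μL/min/mg.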

[7] = Equilibrium solubility of the compound at pH 7.4; format: physicochemical; conditions: buffer
Histamine H3 receptor [8] = biological target: T1, Histamine H3 receptor (Homo sapiens, UniProt Q9Y5N1); assay: Antagonist activity at human histamine H3 receptor long form expressed in CHOK1 cells assessed as inhibition of R-alpha-methylhistamine-induced [35S]GTPgammaS binding after 3 hrs by scintillation proximity assay; format: functional, cell-based, CHO-K1
T1 sequence (Q9Y5N1 whole entry): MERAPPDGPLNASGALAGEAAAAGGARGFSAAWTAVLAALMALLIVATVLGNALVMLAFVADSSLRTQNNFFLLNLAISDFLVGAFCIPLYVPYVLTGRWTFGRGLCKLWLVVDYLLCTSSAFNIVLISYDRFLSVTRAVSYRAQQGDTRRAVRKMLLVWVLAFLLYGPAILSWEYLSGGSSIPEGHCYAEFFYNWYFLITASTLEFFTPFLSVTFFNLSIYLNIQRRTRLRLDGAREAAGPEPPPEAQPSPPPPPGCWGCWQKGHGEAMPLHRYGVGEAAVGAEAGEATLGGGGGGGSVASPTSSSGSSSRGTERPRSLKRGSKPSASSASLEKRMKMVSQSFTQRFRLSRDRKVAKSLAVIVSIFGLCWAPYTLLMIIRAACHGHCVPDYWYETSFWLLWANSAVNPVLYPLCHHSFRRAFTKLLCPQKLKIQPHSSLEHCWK
In short: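 Membranes from CHO-K1 cells stably expressing human H3R long form (445 aa) incubated 3 h with test compound, 25 nM R-α-methylhistamine, 10 μM GDP, 0.2 nM [35S]GTPγS and WGA PVT SPA beads; bead-bound [35S]GTPγS counted by scintillation. Average of n > 2, standard error <20%.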

[9] = Intrinsic clearance in rat liver microsomes; format: ADME; conditions: read-out: CLH
[10] = Half life in rat at 2.3 umol/kg, iv; format: ADME, organism-based; conditions: in vivo; in short: as §2
[11] = Volume of distribution at steady state in rat at 2.1 umol/kg, iv; format: ADME, organism-based; conditions: in vivo, read-out: Vdss; in short: as §2
Histamine H3 receptor [12] = biological target: T1, Histamine H3 receptor; assay: Displacement of [3H]-N-alpha-methylhistamine from human histamine H3 receptor expressed in CHOK1 cells after 1.5 hrs by scintillation proximity assay; format: cell-based, CHO-K1
In short: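 Human H3R-CHO-K1 membranes incubated 1.5 h with test compound and [3H]-N-α-methylhistamine in SPA format; nonspecific binding defined with 10 μM imetit; bead-bound radioligand counted. Average of n > 2, standard error <50%.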

[13] = Half life in rat at 2.1 umol/kg, iv; format: ADME, organism-based; conditions: in vivo; in short: as §2
Rattus norvegicus [14] = assay: […] clearance in rat at 2.1 umol/kg, iv; format: ADME, organism-based; conditions: in vivo; in short: as §2
[15] = Percentage unbound in rat plasma; format: ADME, cell-free
In short: (§3)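 Plasma protein binding in human or rat plasma, expressed as percent free.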

Histamine H3 receptor [16] = biological target: T1, Histamine H3 receptor; assay: Inverse agonist activity at human histamine H3 receptor long form expressed in CHOK1 cells assessed as reduction in [35S]GTPgammaS binding after 3 hrs by scintillation proximity assay; format: functional, cell-based; conditions: CHO-K1
In short: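 Basal [35S]GTPγS binding, without agonist stimulation, to membranes expressing recombinant human H3R.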

[17] = Percentage unbound in human plasma; format: ADME, cell-free; in short: as §3
Rattus norvegicus [18] = assay: […] clearance in rat at 3.5 umol/kg, iv; format: ADME, organism-based; conditions: in vivo; in short: as §2
[19] = Half life in rat at 3.5 umol/kg, iv; format: ADME, organism-based; conditions: in vivo; in short: as §2
[20] = Volume of distribution at steady state in rat at 3.5 umol/kg, iv; format: ADME, organism-based; conditions: in vivo, read-out: Vdss
In short: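 Male fasted rats given a single IV dose. Volume of distribution taken as the mean from plasma sampling after the IV dose. Animals per compound: 1 to 7.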

[21] = Volume of distribution at steady state in rat at 1.8 umol/kg, iv; format: ADME, organism-based; conditions: in vivo, read-out: Vdss; in short: as §2
[22] = Half life in rat at 1.8 umol/kg, iv; format: ADME, organism-based; conditions: in vivo; in short: as §2
Rattus norvegicus [23] = assay: […] clearance in rat at 1.8 umol/kg, iv; format: ADME, organism-based; conditions: in vivo; in short: as §2
[24] = biological target: Adenosine receptor A2a (Homo sapiens) (UniProt P29274); assay: Activity at adenosine A2a receptor (unknown origin) at 10 uM relative to control
Chain of Adenosine receptor A2a (Homo sapiens) (P29274 whole entry): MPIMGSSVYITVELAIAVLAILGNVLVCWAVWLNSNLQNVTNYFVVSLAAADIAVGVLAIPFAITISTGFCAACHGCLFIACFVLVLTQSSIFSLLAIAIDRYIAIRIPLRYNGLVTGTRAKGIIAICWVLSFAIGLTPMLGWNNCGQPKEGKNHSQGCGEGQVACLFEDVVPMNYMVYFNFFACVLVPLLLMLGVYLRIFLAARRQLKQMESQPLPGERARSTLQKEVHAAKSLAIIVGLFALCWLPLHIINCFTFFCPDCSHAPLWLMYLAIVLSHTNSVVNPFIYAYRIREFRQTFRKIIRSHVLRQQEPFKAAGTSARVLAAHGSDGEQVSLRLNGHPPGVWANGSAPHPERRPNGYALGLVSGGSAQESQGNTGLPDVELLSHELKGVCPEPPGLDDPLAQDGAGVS
In short: (§4)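 Single-concentration binding at 10 μM against a panel of off-targets, run by an outside testing laboratory; activity judged against each assay's defined criteria.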

Homo sapiens [25] = species: Homo sapiens; assay: Activity at nicotinic acetylcholine receptor (unknown origin) at 10 uM relative to control; in short: as §4
[26] = Volume of distribution at steady state in rat at 2.4 umol/kg, iv; format: ADME, organism-based; conditions: in vivo, read-out: Vdss; in short: as §2
[27] = biological target: Phosphodiesterase 4 (Homo sapiens) (UniProt P27815+Q08499+Q07343+Q08493); assay: Activity at PDE4 (unknown origin) at 10 uM relative to control; format: protein assay; in short: as §4
[28] = biological target: Histamine H4 receptor (Homo sapiens) (UniProt Q9H3N8); assay: Activity at histamine H4 receptor (unknown origin) at 10 uM relative to control; in short: as §4
Chain of Histamine H4 receptor (Homo sapiens) (Q9H3N8 whole entry): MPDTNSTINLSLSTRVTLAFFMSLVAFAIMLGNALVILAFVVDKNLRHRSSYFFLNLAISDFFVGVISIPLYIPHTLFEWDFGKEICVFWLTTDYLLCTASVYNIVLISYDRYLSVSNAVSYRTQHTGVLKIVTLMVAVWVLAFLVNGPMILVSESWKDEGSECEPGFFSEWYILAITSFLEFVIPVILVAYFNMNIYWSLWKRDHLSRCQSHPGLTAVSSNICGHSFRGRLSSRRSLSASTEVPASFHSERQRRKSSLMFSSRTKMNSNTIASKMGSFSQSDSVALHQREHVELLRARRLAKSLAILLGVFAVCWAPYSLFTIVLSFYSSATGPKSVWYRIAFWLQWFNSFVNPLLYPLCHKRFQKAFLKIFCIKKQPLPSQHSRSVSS

[29] = biological target: Sodium-dependent noradrenaline transporter (Homo sapiens) (UniProt P23975); assay: Activity at NET (unknown origin) at 10 uM relative to control; in short: as §4
Chain of Sodium-dependent noradrenaline transporter (Homo sapiens) (P23975 whole entry): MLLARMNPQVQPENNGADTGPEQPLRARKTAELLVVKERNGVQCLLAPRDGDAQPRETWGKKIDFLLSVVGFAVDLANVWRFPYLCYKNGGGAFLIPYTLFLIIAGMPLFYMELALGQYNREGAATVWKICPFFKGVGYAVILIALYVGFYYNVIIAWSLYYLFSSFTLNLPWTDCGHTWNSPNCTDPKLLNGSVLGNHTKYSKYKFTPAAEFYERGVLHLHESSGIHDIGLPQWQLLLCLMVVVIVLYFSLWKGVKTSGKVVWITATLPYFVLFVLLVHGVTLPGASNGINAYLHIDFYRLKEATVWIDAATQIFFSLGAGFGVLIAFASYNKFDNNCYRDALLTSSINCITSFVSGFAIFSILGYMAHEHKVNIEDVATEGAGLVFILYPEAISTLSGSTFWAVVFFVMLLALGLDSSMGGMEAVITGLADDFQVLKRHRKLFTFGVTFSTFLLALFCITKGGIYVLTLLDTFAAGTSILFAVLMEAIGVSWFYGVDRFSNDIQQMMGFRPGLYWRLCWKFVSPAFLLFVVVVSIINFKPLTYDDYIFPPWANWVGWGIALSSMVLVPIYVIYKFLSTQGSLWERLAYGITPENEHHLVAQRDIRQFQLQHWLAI

Rattus norvegicus [30] = assay: […] clearance in rat at 2.4 umol/kg, iv; format: ADME, organism-based; conditions: in vivo; in short: as §2
[31] = Half life in rat at 2.4 umol/kg, iv; format: ADME, organism-based; conditions: in vivo; in short: as §2
[32] = biological target: T2, 5-hydroxytryptamine receptor 1A (Homo sapiens) (UniProt P08908); assay: Activity at 5-HT1A receptor (unknown origin) at 10 uM relative to control; in short: as §4
T2 sequence (whole entry): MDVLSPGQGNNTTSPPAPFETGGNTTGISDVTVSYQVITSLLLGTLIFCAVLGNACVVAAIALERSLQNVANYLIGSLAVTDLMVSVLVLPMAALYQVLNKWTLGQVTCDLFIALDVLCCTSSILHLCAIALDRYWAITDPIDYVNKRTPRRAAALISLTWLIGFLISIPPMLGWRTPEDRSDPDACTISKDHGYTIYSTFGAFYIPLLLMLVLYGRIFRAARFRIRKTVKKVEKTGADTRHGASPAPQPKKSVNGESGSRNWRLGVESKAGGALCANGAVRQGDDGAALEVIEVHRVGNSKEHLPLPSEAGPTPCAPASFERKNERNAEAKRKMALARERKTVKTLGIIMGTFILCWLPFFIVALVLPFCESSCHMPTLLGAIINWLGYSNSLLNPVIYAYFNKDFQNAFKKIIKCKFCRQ

[33] = biological target: T3, Muscarinic acetylcholine receptor M2 (Homo sapiens) (UniProt P08172); assay: Activity at muscarinic M2 receptor (unknown origin) at 10 uM relative to control; in short: as §4
T3 sequence (whole entry): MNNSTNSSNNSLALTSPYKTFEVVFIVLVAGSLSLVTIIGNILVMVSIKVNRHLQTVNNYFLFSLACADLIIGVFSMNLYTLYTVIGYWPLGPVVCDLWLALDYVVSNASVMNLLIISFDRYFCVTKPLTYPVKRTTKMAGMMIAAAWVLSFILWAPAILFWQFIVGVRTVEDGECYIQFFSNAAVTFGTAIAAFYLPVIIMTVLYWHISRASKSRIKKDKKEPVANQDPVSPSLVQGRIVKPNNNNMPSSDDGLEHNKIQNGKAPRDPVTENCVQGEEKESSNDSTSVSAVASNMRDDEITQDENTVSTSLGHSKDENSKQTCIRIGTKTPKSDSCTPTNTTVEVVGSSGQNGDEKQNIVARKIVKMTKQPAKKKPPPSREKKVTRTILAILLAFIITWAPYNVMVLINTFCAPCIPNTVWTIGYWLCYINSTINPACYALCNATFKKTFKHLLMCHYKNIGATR

[34] = biological target: Histamine H1 receptor (Homo sapiens) (UniProt P35367); assay: Activity at histamine H1 receptor (unknown origin) at 10 uM relative to control; in short: as §4
Chain of Histamine H1 receptor (Homo sapiens) (P35367 whole entry): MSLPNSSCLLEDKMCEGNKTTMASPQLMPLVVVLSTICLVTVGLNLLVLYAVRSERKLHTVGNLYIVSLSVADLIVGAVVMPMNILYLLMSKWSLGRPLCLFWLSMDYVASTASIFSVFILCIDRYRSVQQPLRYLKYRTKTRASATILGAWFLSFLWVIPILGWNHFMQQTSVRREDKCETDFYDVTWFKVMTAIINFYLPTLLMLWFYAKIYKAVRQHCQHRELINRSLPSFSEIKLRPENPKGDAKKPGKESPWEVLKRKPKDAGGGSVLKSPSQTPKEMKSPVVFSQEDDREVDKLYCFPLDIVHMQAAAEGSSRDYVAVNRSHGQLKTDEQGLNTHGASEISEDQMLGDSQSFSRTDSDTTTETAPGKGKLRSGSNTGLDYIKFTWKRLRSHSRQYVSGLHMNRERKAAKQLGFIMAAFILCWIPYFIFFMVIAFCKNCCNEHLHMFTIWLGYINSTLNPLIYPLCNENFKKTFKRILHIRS

[35] = biological target: D(2) dopamine receptor (Homo sapiens) (UniProt P14416); assay: Activity at dopamine D2 receptor (unknown origin) at 10 uM relative to control; in short: as §4
Chain of D(2) dopamine receptor (Homo sapiens) (P14416 whole entry): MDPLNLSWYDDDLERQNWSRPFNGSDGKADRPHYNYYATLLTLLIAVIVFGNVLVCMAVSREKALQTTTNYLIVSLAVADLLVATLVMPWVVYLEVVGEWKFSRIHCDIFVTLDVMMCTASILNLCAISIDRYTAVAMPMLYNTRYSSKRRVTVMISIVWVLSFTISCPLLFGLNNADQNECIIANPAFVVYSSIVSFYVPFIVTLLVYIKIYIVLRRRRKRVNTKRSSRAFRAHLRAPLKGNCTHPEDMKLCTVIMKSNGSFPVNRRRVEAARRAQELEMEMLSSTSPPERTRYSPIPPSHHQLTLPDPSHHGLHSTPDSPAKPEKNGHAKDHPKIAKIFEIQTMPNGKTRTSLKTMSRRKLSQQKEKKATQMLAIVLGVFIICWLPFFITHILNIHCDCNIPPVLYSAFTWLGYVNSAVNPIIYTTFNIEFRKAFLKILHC

Homo sapiens [36] = species: Homo sapiens; assay: Activity at GABA receptor (unknown origin) at 10 uM relative to control; in short: as §4

SMILES | Papp A→B [1] | Ratio (MDCK) | pIC50 [4] | logD [5] | microsomal CLint [6] | solubility thermodynamic [7] | pIC50 (Histamine H3 receptor [8]) | microsomal CLint [9] | pKi (Histamine H3 receptor [12]) | fraction unbound [17] | also measured
O=C(c1ccccc1)N1CCC2(CC1)CCN(C(=O)N1CCN(C3CCC3)CC1)C2 | 8.8 ×10⁻⁶ cm/s | 4.5 | < 4.48 | 1.8 | 18 µL/min/mg | > 500 µM | 7.89 | 25 µL/min/mg | – | – | Vd [2]: 3.7 L/kg; CL (Rattus norvegicus [3]): 91 mL/min/kg; half-life [10]: 1.1 h
CC(C)N1CCN(C(=O)C2CC3(CCN(C4CCOCC4)CC3)C2)CC1 | 3.6 ×10⁻⁶ cm/s | – | – | -0.74 | < 4 µL/min/mg | > 500 µM | 8.77 | < 4 µL/min/mg | 9.52 | – | Vd [11]: 64 L/kg; half-life [13]: 11.7 h; CL (Rattus norvegicus [14]): 78 mL/min/kg
O=C(C1CC12CCN(C1CCOCC1)CC2)N1CCN(C2CCC2)CC1 (racemic) | 3.9 ×10⁻⁶ cm/s | – | – | 0.24 | 29 µL/min/mg | > 500 µM | 8.44 | < 4 µL/min/mg | 8.89 | 0.91 | fraction unbound [15]: 0.8; Activity (Histamine H3 receptor [16]): Active
CS(=O)(=O)N1CCC2(CC1)CC(C(=O)N1CCN(C3CCC3)CC1)C2 | 19 ×10⁻⁶ cm/s | – | – | 0.97 | 8.3 µL/min/mg | > 500 µM | 7.96 | 16 µL/min/mg | – | 0.67 | CL (Rattus norvegicus [18]): 69.8 mL/min/kg; half-life [19]: 0.4 h; Vd [20]: 1.4 L/kg
CC(C)S(=O)(=O)N1CCC2(CCN(C(=O)N3CCCN(C4CCC4)CC3)C2)CC1 | 7.8 ×10⁻⁶ cm/s | 6 | < 4.48 | 0.8 | 20 µL/min/mg | > 500 µM | 8.49 | 34 µL/min/mg | – | – | Vd [21]: 2.1 L/kg; half-life [22]: 0.6 h; CL (Rattus norvegicus [23]): 53 mL/min/kg
O=C(C1CC2(CCN(C3CCOCC3)CC2)C1)N1CCN(C2CCC2)CC1 | 5.1 ×10⁻⁶ cm/s | – | – | – | < 4 µL/min/mg | > 500 µM | 8.72 | < 4 µL/min/mg | – | 0.51 | Activity [24]: > 10%; Activity (Homo sapiens [25]): > 10%; Vd [26]: 74 L/kg; Activity [27]: > 10%; Activity [28]: > 10%; Activity [29]: > 10%; CL (Rattus norvegicus [30]): 81.2 mL/min/kg; half-life [31]: 14.2 h; Activity [32]: > 10%; Activity [33]: > 10%; Activity [34]: > 10%; Activity [35]: > 10%; Activity (Homo sapiens [36]): > 10%

— ChEMBL document CHEMBL3124793, “Discovery of spirofused piperazine and diazepane amides as selective histamine-3 antagonists with in vivo efficacy in a mouse model of cognition” (J Med Chem, 2014)
